{"source": "ChEMBL document CHEMBL4028903", "about": "(J Med Chem, 2017)", "key": {"[1]": {"assay": "Drug uptake in Sprague-Dawley rat liver at 0.003 mg/kg, po qd administered via gavage measured 7 hrs post last dose on day 14 by LC-MS/MS analysis", "type": "ADME, organism-based", "conditions": "read-out: Drug uptake", "in_short": "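Drug concentration in liver was quantified from tissue homogenates, so these are total levels. Unbound liver concentration was not determined.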"}, "[2]": {"assay": "Half life in rat at 3 mg/kg, iv by LC-MS/MS analysis", "type": "ADME, organism-based", "conditions": "in vivo", "in_short": "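Single IV dose given as a solution. Mouse and rat received it in 75% PEG300:25% D5W. Dog received it in 20% PEG300, 5% solutol and 75% carbonate buffer pH = 8. Plasma was sampled for PK parameters.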"}, "[3]": {"tested_on": "Rattus norvegicus", "assay": "In vivo agonist activity at FXR in Sprague-Dawley rat assessed as induction of SHP mRNA level in liver at 0.01 mg/kg, po qd for 14 days measured 7 hrs post last dose on day 14 by qPCR analysis", "type": "functional, organism-based"}, "[4]": {"molecular_target": "T1, G-protein coupled bile acid receptor 1 (Mus musculus, UniProt Q80SS6)", "T1 sequence (Q80SS6 whole entry)": "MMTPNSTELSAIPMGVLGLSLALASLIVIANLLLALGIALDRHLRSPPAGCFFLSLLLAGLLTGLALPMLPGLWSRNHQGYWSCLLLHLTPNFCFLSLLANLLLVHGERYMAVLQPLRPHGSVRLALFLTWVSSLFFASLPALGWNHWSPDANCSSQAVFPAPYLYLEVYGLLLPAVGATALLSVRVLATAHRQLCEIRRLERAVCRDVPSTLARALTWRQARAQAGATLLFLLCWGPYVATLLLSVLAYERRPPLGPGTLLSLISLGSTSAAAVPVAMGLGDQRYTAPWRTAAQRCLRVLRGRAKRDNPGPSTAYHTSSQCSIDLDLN", "assay": "Agonist activity at mouse TGR5"}, "[5]": {"assay": "Drug uptake in Sprague-Dawley rat plasma at 0.1 mg/kg, po qd administered via gavage measured 1 hr post last dose on day 14 by LC-MS/MS analysis", "type": "ADME, organism-based"}, "[6]": {"assay": "Cmax in Sprague-Dawley rat at 0.01 mg/kg, po qd administered via gavage measured on day 1 by LC-MS/MS analysis", "type": "ADME, organism-based", "parameters": "dose 0.01 mg/kg, route oral", "conditions": "in vivo"}, "[7]": {"assay": "Drug uptake in Sprague-Dawley rat plasma at 0.03 mg/kg, po qd administered via gavage measured 1 hr post last dose on day 14 by LC-MS/MS analysis", "type": "ADME, organism-based"}, "[8]": {"tested_on": "Rattus norvegicus", "assay": "Dose normalized AUC (0 to 24 hrs) in Sprague-Dawley rat at 0.01 mg/kg, po qd administered via gavage measured on day 11 by LC-MS/MS analysis", "type": "ADME, organism-based", "conditions": "in vivo"}, "[9]": {"tested_on": "Rattus norvegicus", "assay": "Dose normalized AUC (0 to 24 hrs) in Sprague-Dawley rat at 0.1 mg/kg, po qd administered via gavage measured on day 11 by LC-MS/MS analysis", "type": "ADME, organism-based", "conditions": "in vivo"}, "[10]": {"assay": "Volume of distribution at steady state in mouse at 5 mg/kg, iv or 10 mg/kg, po administered via gavage by LC-MS/MS analysis", "type": "ADME, organism-based", "conditions": "in vivo, read-out: Vdss", "in_short": "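IV dosing used a solution in 75% PEG300:25% D5W for mouse and rat, and a solution in 20% PEG300, 5% solutol, 75% carbonate buffer pH 8 for dog. PO dosing used a suspension in 0.5% methylcellulose, 0.5% Tween80, 99% water for all three species.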"}, "[11]": {"molecular_target": "T2, G-protein coupled bile acid receptor 1 (Homo sapiens, UniProt Q8TDU6)", "T2 sequence (Q8TDU6 whole entry)": "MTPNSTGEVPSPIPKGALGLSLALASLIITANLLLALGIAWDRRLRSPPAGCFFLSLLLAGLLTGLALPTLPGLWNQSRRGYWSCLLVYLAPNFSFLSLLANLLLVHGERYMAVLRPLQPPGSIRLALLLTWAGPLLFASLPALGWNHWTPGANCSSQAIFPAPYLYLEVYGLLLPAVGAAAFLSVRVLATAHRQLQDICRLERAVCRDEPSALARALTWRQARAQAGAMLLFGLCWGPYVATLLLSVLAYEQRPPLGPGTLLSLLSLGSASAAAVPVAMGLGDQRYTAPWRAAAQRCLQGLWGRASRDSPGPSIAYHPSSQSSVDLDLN", "assay": "Agonist activity at human TGR5"}, "[12]": {"assay": "AUC (0 to 24 hrs) in Sprague-Dawley rat at 0.3 mg/kg, po qd administered via gavage measured on day 11 by LC-MS/MS analysis", "type": "ADME, organism-based", "parameters": "dose 0.3 mg/kg, time < 24 hr, route oral", "conditions": "in vivo"}}, "note": "The source made the active and inactive calls. The rule behind the calls is not given here.", "data": [{"smiles": "O=C(O)c1cc(F)c2nc(N3C4CCC3CC(OCc3c(-c5ccccc5OC(F)(F)F)noc3C3CC3)C4)sc2c1", "note": "(configuration not stated)", "values": [{"measurement": "concentration at 7 h", "setting": "[1]", "value": 2.3, "unit": "nM"}, {"measurement": "half-life", "setting": "[2]", "value": 3.7, "unit": "h"}, {"measurement": "Activity", "setting": "[3]", "value": "Active"}, {"measurement": "EC50", "setting": "[4]", "value": "> 10", "unit": "µM"}, {"measurement": "concentration at 1 h", "setting": "[5]", "value": 3.95, "unit": "nM"}, {"measurement": "Cmax", "setting": "[6]", "value": 0.44, "unit": "nM"}, {"measurement": "concentration at 1 h", "setting": "[7]", "value": 1.29, "unit": "nM"}, {"measurement": "AUC/dose", "setting": "[8]", "value": 496, "unit": "nM·h"}, {"measurement": "AUC/dose", "setting": "[9]", "value": 796, "unit": "nM·h"}, {"measurement": "Vd", "setting": "[10]", "value": 0.7, "unit": "L/kg"}, {"measurement": "EC50", "setting": "[11]", "value": "> 10", "unit": "µM"}, {"measurement": "AUC at 24 h", "setting": "[12]", "value": 0.19, "unit": "µM·h"}]}]}
